Measured values taken from ChEMBL document CHEMBL5058577, “EUbOPEN Chemogenomics Library 2 (Multiplex)” (2022).

System: Fibroblast
Assay: Multiplex assay against human fibroblast
Type: toxicity, cell-based
Method in brief: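 Phenotypes for tubulin, mitochondrial mass and membrane permeability are expressed as per cents of healthy-nucleus cells. Cells were stained live at seeding with Hoechst33342, BioTracker Green Microtubule Cytoskeleton Dye, MitoTracker Red and Annexin V Alexa Fluor 680, then imaged after compound addition on a CQ1 microscope at 37°C and 5% CO2. Machine-learning gating in CellPathfinder separated Hoechst high-intensity objects from normal cells, divided normal cells by nuclear state (healthy, pyknosed, fragmented) and divided pyknosed cells into mitotic or apoptotic.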

[1] = 12 h, 1 µM, compound concentration 1 uM, replicate 1
[2] = 12 h, 1 µM, compound concentration 1 uM, replicate 2
[3] = 12 h, 10 µM, compound concentration 10 uM, replicate 1
[4] = 12 h, 10 µM, compound concentration 10 uM, replicate 2
[5] = 24 h, 1 µM, compound concentration 1 uM, replicate 1
[6] = 24 h, 1 µM, compound concentration 1 uM, replicate 2
[7] = 24 h, 10 µM, compound concentration 10 uM, replicate 1
[8] = 24 h, 10 µM, compound concentration 10 uM, replicate 2
[9] = 48 h, 1 µM, compound concentration 1 uM, replicate 1
[10] = 48 h, 1 µM, compound concentration 1 uM, replicate 2
[11] = 48 h, 10 µM, compound concentration 10 uM, replicate 1
[12] = 48 h, 10 µM, compound concentration 10 uM, replicate 2

`C[C@H]1[C@H]2CC[C@H]3[C@@H]4CC=C5C[C@@H](N(C)C)CC[C@]5(C)[C@H]4CC[C@]23CN1C` [CONESSINE] was tested, and the “Population Apoptotic (%)” value [1] was 45%, the “Population Fragmented Nuclei (%)” value [1] was 15% and the “Population Healthy Nuclei (%)” value [1] was 73%. For the same compound, the “Population Hoechst High Intensity Objects (%)” value [1] was 1%, the “Population Membrane Permeable-Phenotype (%)” value [1] was 0% and the “Population Mitochondria Different-Phenotype (%)” value [1] was 8%. For the same compound, the “Population Mitotic Cells (%)” value [1] was 55%, the “Population Normal (%)” value [1] was 98% and the “Population Pyknosed Nuclei (%)” value [1] was 11%. For the same compound, the “Population Tubulin-Different-Phenotype (%)” value [1] was 19%, the “Total Cell Count” value [1] was 174 and the “Population Apoptotic (%)” value [2] was 29%. The “Population Fragmented Nuclei (%)” value [2] was 33%, the “Population Healthy Nuclei (%)” value [2] was 41% and the “Population Hoechst High Intensity Objects (%)” value [2] was 2%. The “Population Membrane Permeable-Phenotype (%)” value [2] was 7%, the “Population Mitochondria Different-Phenotype (%)” value [2] was 2% and the “Population Mitotic Cells (%)” value [2] was 70%. The “Population Normal (%)” value [2] was 97%, the “Population Pyknosed Nuclei (%)” value [2] was 24% and the “Population Tubulin-Different-Phenotype (%)” value [2] was 46%. For the same compound, the “Total Cell Count” value [2] was 101, the “Population Apoptotic (%)” value [3] was 37% and the “Population Fragmented Nuclei (%)” value [3] was 26%. For the same compound, the “Population Healthy Nuclei (%)” value [3] was 60%, the “Population Hoechst High Intensity Objects (%)” value [3] was 3% and the “Population Membrane Permeable-Phenotype (%)” value [3] was 5%. The “Population Mitochondria Different-Phenotype (%)” value [3] was 10%, the “Population Mitotic Cells (%)” value [3] was 62% and the “Population Normal (%)” value [3] was 96%. For the same compound, the “Population Pyknosed Nuclei (%)” value [3] was 13%, the “Population Tubulin-Different-Phenotype (%)” value [3] was 32% and the “Total Cell Count” value [3] was 189. The “Population Apoptotic (%)” value [4] was 43%, the “Population Healthy Nuclei (%)” value [4] was 45% and the “Population Membrane Permeable-Phenotype (%)” value [4] was 8%. The “Population Mitochondria Different-Phenotype (%)” value [4] was 4%, the “Population Mitotic Cells (%)” value [4] was 56% and the “Population Pyknosed Nuclei (%)” value [4] was 28%. For the same compound, the “Population Tubulin-Different-Phenotype (%)” value [4] was 58%, the “Total Cell Count” value [4] was 110 and the “Population Apoptotic (%)” value [5] was 43%. The “Population Fragmented Nuclei (%)” value [5] was 13%, the “Population Healthy Nuclei (%)” value [5] was 73% and the “Population Hoechst High Intensity Objects (%)” value [5] was 2%. The “Population Membrane Permeable-Phenotype (%)” value [5] was 1%, the “Population Mitochondria Different-Phenotype (%)” value [5] was 4% and the “Population Mitotic Cells (%)” value [5] was 56%. For the same compound, the “Population Normal (%)” value [5] was 97%, the “Population Pyknosed Nuclei (%)” value [5] was 13% and the “Population Tubulin-Different-Phenotype (%)” value [5] was 22%. For the same compound, the “Total Cell Count” value [5] was 175, the “Population Apoptotic (%)” value [6] was 40% and the “Population Fragmented Nuclei (%)” value [6] was 27%. For the same compound, the “Population Healthy Nuclei (%)” value [6] was 48%, the “Population Hoechst High Intensity Objects (%)” value [6] was 4% and the “Population Membrane Permeable-Phenotype (%)” value [6] was 13%. For the same compound, the “Population Mitochondria Different-Phenotype (%)” value [6] was 6%, the “Population Mitotic Cells (%)” value [6] was 59% and the “Population Normal (%)” value [6] was 95%. For the same compound, the “Population Pyknosed Nuclei (%)” value [6] was 24%, the “Population Tubulin-Different-Phenotype (%)” value [6] was 61% and the “Total Cell Count” value [6] was 95. For the same compound, the “Population Apoptotic (%)” value [7] was 64%, the “Population Fragmented Nuclei (%)” value [7] was 28% and the “Population Healthy Nuclei (%)” value [7] was 61%. For the same compound, the “Population Hoechst High Intensity Objects (%)” value [7] was 3%, the “Population Membrane Permeable-Phenotype (%)” value [7] was 1% and the “Population Mitochondria Different-Phenotype (%)” value [7] was 7%. For the same compound, the “Population Mitotic Cells (%)” value [7] was 35%, the “Population Normal (%)” value [7] was 96% and the “Population Pyknosed Nuclei (%)” value [7] was 9%. The “Population Tubulin-Different-Phenotype (%)” value [7] was 27%, the “Total Cell Count” value [7] was 190 and the “Population Apoptotic (%)” value [8] was 36%. For the same compound, the “Population Healthy Nuclei (%)” value [8] was 39%, the “Population Hoechst High Intensity Objects (%)” value [8] was 2% and the “Population Membrane Permeable-Phenotype (%)” value [8] was 7%. The “Population Mitotic Cells (%)” value [8] was 63%, the “Population Normal (%)” value [8] was 97% and the “Population Pyknosed Nuclei (%)” value [8] was 32%. The “Population Tubulin-Different-Phenotype (%)” value [8] was 60%, the “Total Cell Count” value [8] was 106 and the “Population Apoptotic (%)” value [9] was 50%. For the same compound, the “Population Fragmented Nuclei (%)” value [9] was 17%, the “Population Healthy Nuclei (%)” value [9] was 73% and the “Population Hoechst High Intensity Objects (%)” value [9] was 5%. For the same compound, the “Population Membrane Permeable-Phenotype (%)” value [9] was 0%, the “Population Mitochondria Different-Phenotype (%)” value [9] was 3% and the “Population Mitotic Cells (%)” value [9] was 50%. For the same compound, the “Population Normal (%)” value [9] was 94%, the “Population Pyknosed Nuclei (%)” value [9] was 9% and the “Population Tubulin-Different-Phenotype (%)” value [9] was 27%. The “Total Cell Count” value [9] was 178, the “Population Apoptotic (%)” value [10] was 47% and the “Population Fragmented Nuclei (%)” value [10] was 37%. The “Population Healthy Nuclei (%)” value [10] was 45%, the “Population Hoechst High Intensity Objects (%)” value [10] was 0% and the “Population Membrane Permeable-Phenotype (%)” value [10] was 17%. The “Population Mitochondria Different-Phenotype (%)” value [10] was 8%, the “Population Mitotic Cells (%)” value [10] was 52% and the “Population Normal (%)” value [10] was 99%. For the same compound, the “Population Pyknosed Nuclei (%)” value [10] was 16%, the “Population Tubulin-Different-Phenotype (%)” value [10] was 63% and the “Total Cell Count” value [10] was 104. The “Population Apoptotic (%)” value [11] was 66%, the “Population Fragmented Nuclei (%)” value [11] was 26% and the “Population Healthy Nuclei (%)” value [11] was 62%. The “Population Hoechst High Intensity Objects (%)” value [11] was 6%, the “Population Membrane Permeable-Phenotype (%)” value [11] was 0% and the “Population Mitochondria Different-Phenotype (%)” value [11] was 4%. The “Population Mitotic Cells (%)” value [11] was 33%, the “Population Normal (%)” value [11] was 93% and the “Population Pyknosed Nuclei (%)” value [11] was 10%. For the same compound, the “Population Tubulin-Different-Phenotype (%)” value [11] was 25%, the “Total Cell Count” value [11] was 190 and the “Population Apoptotic (%)” value [12] was 27%. The “Population Fragmented Nuclei (%)” value [12] was 29%, the “Population Healthy Nuclei (%)” value [12] was 48% and the “Population Hoechst High Intensity Objects (%)” value [12] was 2%. The “Population Membrane Permeable-Phenotype (%)” value [12] was 8%, the “Population Mitochondria Different-Phenotype (%)” value [12] was 6% and the “Population Mitotic Cells (%)” value [12] was 72%. The “Population Normal (%)” value [12] was 97%, the “Population Pyknosed Nuclei (%)” value [12] was 22% and the “Population Tubulin-Different-Phenotype (%)” value [12] was 62%. The “Total Cell Count” value [12] was 102.
